Data as given in ChEMBL document CHEMBL1275252, “First survey of metallo-beta-lactamases in clinical isolates of Pseudomonas aeruginosa in a German university hospital” (2010).
Values after ≈ are worked out from the molar mass of the structure shown.

Tests used:
Assay type in all cases: functional
Pseudomonas aeruginosa [1] = test: Antimicrobial activity against Pseudomonas aeruginosa isolate PA399 expressing VIM-2 beta-lactamase
Pseudomonas aeruginosa [2] = test: Antimicrobial activity against Pseudomonas aeruginosa isolate PA462 expressing VIM-2 beta-lactamase
Pseudomonas aeruginosa [3] = test: Antimicrobial activity against Pseudomonas aeruginosa isolate PA465 expressing VIM-2 beta-lactamase
Pseudomonas aeruginosa [4] = test: Antimicrobial activity against Pseudomonas aeruginosa isolate PA469 expressing VIM-2 beta-lactamase
Pseudomonas aeruginosa [5] = test: Antimicrobial activity against Pseudomonas aeruginosa isolate PA475 expressing VIM-2 beta-lactamase
Pseudomonas aeruginosa [6] = test: Antimicrobial activity against Pseudomonas aeruginosa isolate PA477 expressing VIM-2 beta-lactamase
Pseudomonas aeruginosa [7] = test: Antimicrobial activity against Pseudomonas aeruginosa isolate PA481 expressing VIM-2 beta-lactamase
Pseudomonas aeruginosa [8] = test: Antimicrobial activity against Pseudomonas aeruginosa isolate PA500 expressing VIM-1 beta-lactamase
Pseudomonas aeruginosa [9] = test: Antimicrobial activity against Pseudomonas aeruginosa isolate PA510 expressing VIM-2 beta-lactamase
Pseudomonas aeruginosa [10] = test: Antimicrobial activity against metallo-beta-lactamase-negative Pseudomonas aeruginosa isolate PA459
Procedure, shortened: (§1)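 MBL-negative clinical P. aeruginosa isolates with reduced imipenem susceptibility, collected at the study hospital, some from cystic fibrosis patients. Species identity was confirmed by automated Gram-negative identification card. MIC was read in μg/ml.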

Pseudomonas aeruginosa [11] = test: Antimicrobial activity against metallo-beta-lactamase-negative Pseudomonas aeruginosa isolate PA460
Pseudomonas aeruginosa [12] = test: Antimicrobial activity against metallo-beta-lactamase-negative Pseudomonas aeruginosa isolate PA479
Pseudomonas aeruginosa [13] = test: Antimicrobial activity against metallo-beta-lactamase-negative Pseudomonas aeruginosa isolate PA483
Pseudomonas aeruginosa [14] = test: Antimicrobial activity against metallo-beta-lactamase-negative Pseudomonas aeruginosa isolate PA494
Pseudomonas aeruginosa [15] = test: Antimicrobial activity against metallo-beta-lactamase-negative Pseudomonas aeruginosa isolate PA507; procedure, shortened: as §1
Pseudomonas aeruginosa [16] = test: Antimicrobial activity against metallo-beta-lactamase-negative Pseudomonas aeruginosa isolate PA509

Compound	MIC (Pseudomonas aeruginosa [1])	MIC (Pseudomonas aeruginosa [2])	MIC (Pseudomonas aeruginosa [3])	MIC (Pseudomonas aeruginosa [4])	MIC (Pseudomonas aeruginosa [5])	MIC (Pseudomonas aeruginosa [6])	MIC (Pseudomonas aeruginosa [7])	MIC (Pseudomonas aeruginosa [8])	MIC (Pseudomonas aeruginosa [9])	MIC (Pseudomonas aeruginosa [10])	MIC (Pseudomonas aeruginosa [11])	MIC (Pseudomonas aeruginosa [12])	MIC (Pseudomonas aeruginosa [13])	MIC (Pseudomonas aeruginosa [14])	MIC (Pseudomonas aeruginosa [15])	MIC (Pseudomonas aeruginosa [16])
NCC[C@H](O)C(=O)N[C@@H]1C[C@H](N)[C@@H](O[C@H]2O[C@H](CN)[C@@H](O)[C@H](O)[C@H]2O)[C@H](O)[C@H]1O[C@H]1O[C@H](CO)[C@@H](O)[C@H](N)[C@H]1O [AMIKACIN]	8 µg/mL (≈ 13.7 µM)	4 µg/mL (≈ 6.83 µM)	8 µg/mL (≈ 13.7 µM)	8 µg/mL (≈ 13.7 µM)	4 µg/mL (≈ 6.83 µM)	8 µg/mL (≈ 13.7 µM)	8 µg/mL (≈ 13.7 µM)	≤ 2 µg/mL	4 µg/mL (≈ 6.83 µM)	2 µg/mL (≈ 3.42 µM)	4 µg/mL (≈ 6.83 µM)	8 µg/mL (≈ 13.7 µM)	2 µg/mL (≈ 3.42 µM)	8 µg/mL (≈ 13.7 µM)	16 µg/mL (≈ 27.3 µM)	64 µg/mL (≈ 109 µM)
C[C@@H](O)[C@H]1C(=O)N2C(C(=O)O)=C(S[C@@H]3CN[C@H](C(=O)N(C)C)C3)[C@H](C)[C@H]12 [MEROPENEM]	≥ 16 µg/mL	≥ 16 µg/mL	≥ 16 µg/mL	≥ 16 µg/mL	≥ 16 µg/mL	≥ 16 µg/mL	≥ 16 µg/mL	≥ 16 µg/mL	≥ 16 µg/mL	8 µg/mL (≈ 20.9 µM)	8 µg/mL (≈ 20.9 µM)	≥ 16 µg/mL	≥ 16 µg/mL	8 µg/mL (≈ 20.9 µM)	4 µg/mL (≈ 10.4 µM)	≥ 16 µg/mL
